Assay results published in ChEMBL document CHEMBL3627606, “Development of Novel, CNS Penetrant Positive Allosteric Modulators for the Metabotropic Glutamate Receptor Subtype 1 (mGlu1), Based on an N-(3-Chloro-4-(1,3-dioxoisoindolin-2-yl)phenyl)-3-methylfuran-2-carboxamide Scaffold, That Potentiate Wild Type and Mutant mGlu1 Receptors Found in …” (J Med Chem, 2015).

How the values were obtained:
[1] = target: T1, Metabotropic glutamate receptor 1 (Homo sapiens, UniProt Q13255); assay: Positive allosteric modulation of human mGlu1 receptor in HEK293 cells assessed as potentiation of glutamate-induced calcium mobiliztion by Fluo-4AM dye based fluorescence analysis; assay type: functional, cell-based
Target sequence in this assay (Q13255 whole entry): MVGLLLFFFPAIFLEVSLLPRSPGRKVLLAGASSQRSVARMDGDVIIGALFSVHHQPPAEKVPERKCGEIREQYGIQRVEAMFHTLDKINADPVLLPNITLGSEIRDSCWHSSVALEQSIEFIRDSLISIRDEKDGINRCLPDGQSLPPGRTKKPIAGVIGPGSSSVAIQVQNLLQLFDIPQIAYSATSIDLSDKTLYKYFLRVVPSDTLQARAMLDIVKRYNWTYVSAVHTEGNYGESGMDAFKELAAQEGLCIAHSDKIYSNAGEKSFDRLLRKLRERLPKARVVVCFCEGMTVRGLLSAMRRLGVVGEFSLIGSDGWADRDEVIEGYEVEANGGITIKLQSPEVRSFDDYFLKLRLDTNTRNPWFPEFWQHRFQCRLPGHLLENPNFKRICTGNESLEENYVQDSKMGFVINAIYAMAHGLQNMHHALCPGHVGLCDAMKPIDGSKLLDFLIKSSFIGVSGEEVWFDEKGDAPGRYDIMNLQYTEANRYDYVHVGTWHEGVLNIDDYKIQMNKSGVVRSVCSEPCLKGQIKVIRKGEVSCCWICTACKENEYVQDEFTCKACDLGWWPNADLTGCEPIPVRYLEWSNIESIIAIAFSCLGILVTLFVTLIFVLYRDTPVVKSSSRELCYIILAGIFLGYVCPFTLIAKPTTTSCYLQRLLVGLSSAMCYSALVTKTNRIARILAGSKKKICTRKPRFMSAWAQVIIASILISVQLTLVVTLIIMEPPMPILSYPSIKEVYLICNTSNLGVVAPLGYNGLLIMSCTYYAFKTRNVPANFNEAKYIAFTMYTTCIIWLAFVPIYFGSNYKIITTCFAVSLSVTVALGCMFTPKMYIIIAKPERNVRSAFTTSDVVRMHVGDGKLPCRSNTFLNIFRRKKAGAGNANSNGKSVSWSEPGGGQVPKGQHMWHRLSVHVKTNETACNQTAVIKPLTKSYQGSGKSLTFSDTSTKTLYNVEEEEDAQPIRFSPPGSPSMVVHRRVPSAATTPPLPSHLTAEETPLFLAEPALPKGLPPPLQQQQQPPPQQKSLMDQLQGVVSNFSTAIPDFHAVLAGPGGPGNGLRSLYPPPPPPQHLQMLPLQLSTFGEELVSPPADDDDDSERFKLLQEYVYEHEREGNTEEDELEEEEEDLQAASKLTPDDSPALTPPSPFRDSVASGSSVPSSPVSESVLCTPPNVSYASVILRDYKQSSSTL

[2] = target: T2, Metabotropic glutamate receptor 4 (Homo sapiens, UniProt Q14833); assay: Positive allosteric modulation of human mGlu4 receptor assessed as potentiation of glutamate-induced calcium mobiliztion by cell based assay; assay type: functional; settings: read-out: EC50
[3] = species: Homo sapiens; assay: Selectivity index, ratio of EC50 for human mGlu4 receptor to EC50 for human mGlu1 receptor
[4] = target: Metabotropic glutamate receptor 1 (Rattus norvegicus, UniProt P23385); assay: Positive allosteric modulation of rat mGlu1 receptor assessed as potentiation of glutamate-induced calcium mobiliztion by cell based assay; assay type: functional
Method in brief: (§1)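 Rat mGlu1 WT calcium mobilization concentration-response curves. EC50 and % Glu Max were derived from the curves.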

[5] = target: Metabotropic glutamate receptor 1 (Rattus norvegicus) (UniProt P23385); assay: Positive allosteric modulation of rat mGlu1 receptor assessed as potentiation of glutamate-induced calcium mobiliztion by cell based assay relative to glutamate; assay type: functional; method in brief: as §1
[6] = target: T1, Metabotropic glutamate receptor 1; assay: Positive allosteric modulation of human mGlu1 receptor in HEK293 cells assessed as potentiation of glutamate-induced calcium mobiliztion at 10 uM by Fluo-4AM dye based fluorescence analysis; assay type: functional, cell-based
Target sequence in this assay (Q13255 19-1194 limits assumed): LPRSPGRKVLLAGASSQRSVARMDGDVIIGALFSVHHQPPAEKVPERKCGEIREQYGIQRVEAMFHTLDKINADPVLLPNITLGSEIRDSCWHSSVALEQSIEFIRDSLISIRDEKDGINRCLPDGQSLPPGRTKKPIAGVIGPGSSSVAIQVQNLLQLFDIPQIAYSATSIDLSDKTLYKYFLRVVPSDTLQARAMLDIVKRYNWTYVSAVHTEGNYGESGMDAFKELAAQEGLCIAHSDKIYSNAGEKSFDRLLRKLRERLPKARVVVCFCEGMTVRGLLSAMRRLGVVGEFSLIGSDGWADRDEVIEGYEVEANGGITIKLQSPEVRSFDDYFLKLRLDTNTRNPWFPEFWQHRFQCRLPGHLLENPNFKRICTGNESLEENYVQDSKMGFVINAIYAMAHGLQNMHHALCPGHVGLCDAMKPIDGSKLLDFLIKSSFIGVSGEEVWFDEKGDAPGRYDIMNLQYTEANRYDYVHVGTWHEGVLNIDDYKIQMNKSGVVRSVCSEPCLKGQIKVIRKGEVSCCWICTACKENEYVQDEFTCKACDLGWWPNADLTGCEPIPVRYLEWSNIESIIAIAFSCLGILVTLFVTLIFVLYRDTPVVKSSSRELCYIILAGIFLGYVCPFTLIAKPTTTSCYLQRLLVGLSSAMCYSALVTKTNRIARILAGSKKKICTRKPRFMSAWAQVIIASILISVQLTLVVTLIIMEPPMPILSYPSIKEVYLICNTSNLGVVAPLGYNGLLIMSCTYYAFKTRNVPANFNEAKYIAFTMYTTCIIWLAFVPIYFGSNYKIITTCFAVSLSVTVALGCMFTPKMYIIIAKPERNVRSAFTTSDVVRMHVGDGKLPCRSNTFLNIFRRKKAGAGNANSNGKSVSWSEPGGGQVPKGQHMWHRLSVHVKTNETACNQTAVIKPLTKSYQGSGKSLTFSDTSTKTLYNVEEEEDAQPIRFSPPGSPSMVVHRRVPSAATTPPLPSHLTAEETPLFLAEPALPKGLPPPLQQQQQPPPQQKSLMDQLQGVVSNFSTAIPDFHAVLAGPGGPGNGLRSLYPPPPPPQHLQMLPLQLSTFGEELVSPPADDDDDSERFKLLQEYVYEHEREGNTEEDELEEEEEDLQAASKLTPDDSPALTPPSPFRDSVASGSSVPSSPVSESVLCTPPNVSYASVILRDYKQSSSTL

[7] = target: T1, Metabotropic glutamate receptor 1; assay: Agonist activity at human mGlu1 receptor in HEK293 cells assessed as calcium mobilization at 10 uM by Fluo-4AM dye based fluorescence analysis; assay type: functional, cell-based
Target sequence in this assay (Q13255 19-1194 limits assumed): as above

[8] = target: Metabotropic glutamate receptor 2 (Homo sapiens) (UniProt Q14416); assay: Positive allosteric modulation of mGlu2 receptor (unknown origin) assessed as potentiation of glutamate-induced response by cell-based assay
Method in brief: (§2)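 Selectivity counterscreen at the other mGlu subtypes using the standard fold-shift paradigm. Compound was tested at 10 μM against the glutamate concentration-response curve, and the shift of that curve was read.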

[9] = target: Metabotropic glutamate receptor 3 (Homo sapiens) (UniProt Q14832); assay: Positive allosteric modulation of mGlu3 receptor (unknown origin) assessed as potentiation of glutamate-induced response by cell-based assay; method in brief: as §2
[10] = target: Metabotropic glutamate receptor 5 (Homo sapiens) (UniProt P41594); assay: Positive allosteric modulation of mGlu5 receptor (unknown origin) assessed as potentiation of glutamate-induced response by cell-based assay; method in brief: as §2
[11] = target: Metabotropic glutamate receptor 6 (Homo sapiens) (UniProt O15303); assay: Positive allosteric modulation of mGlu6 receptor (unknown origin) assessed as potentiation of glutamate-induced response by cell-based assay; method in brief: as §2
[12] = target: Metabotropic glutamate receptor 7 (Homo sapiens) (UniProt Q14831); assay: Positive allosteric modulation of mGlu7 receptor (unknown origin) assessed as potentiation of glutamate-induced response by cell-based assay; method in brief: as §2
[13] = target: Metabotropic glutamate receptor 8 (Homo sapiens) (UniProt O00222); assay: Positive allosteric modulation of mGlu8 receptor (unknown origin) assessed as potentiation of glutamate-induced response by cell-based assay; method in brief: as §2
[14] = tested on: Plasma; assay: Fraction unbound in human plasma; assay type: ADME, cell-free
[15] = tested on: Plasma; assay: Fraction unbound in rat plasma; assay type: ADME, cell-free
[16] = target: Cytochrome P450 2C9 (Homo sapiens, UniProt P11712); assay: Inhibition of CYP2C9 in human liver microsomes by LC-MS/MS analysis; assay type: ADME
[17] = target: Cytochrome P450 3A4 (Homo sapiens, UniProt P08684); assay: Inhibition of CYP3A4 in human liver microsomes by LC-MS/MS analysis; assay type: ADME
[18] = tested on: Metabotropic glutamate receptor 1 (Homo sapiens), Q13255 [P729T]; assay: Agonist activity at human mGlu1 P729T mutant receptor expressed in HEK293 cells assessed as calcium mobilization at > 1 uM uM by Fluo-4AM dye based fluorescence analysis; assay type: functional, cell-based
[19] = tested on: Metabotropic glutamate receptor 1 (Homo sapiens), Q13255 [A683E]; assay: Agonist activity at human mGlu1 A683E mutant receptor expressed in HEK293 cells assessed as calcium mobilization at > 1 uM uM by Fluo-4AM dye based fluorescence analysis; assay type: functional, cell-based
[20] = tested on: Metabotropic glutamate receptor 1 (Homo sapiens), Q13255 [Y632H]; assay: Agonist activity at human mGlu1 Y632H mutant receptor expressed in HEK293 cells assessed as calcium mobilization at > 1 uM uM by Fluo-4AM dye based fluorescence analysis; assay type: functional, cell-based
[21] = tested on: Metabotropic glutamate receptor 1 (Homo sapiens), Q13255 [P1014S]; assay: Agonist activity at human mGlu1 P1014S mutant receptor expressed in HEK293 cells assessed as calcium mobilization at > 1 uM uM by Fluo-4AM dye based fluorescence analysis; assay type: functional, cell-based
[22] = tested on: Hippocampus; assay: Toxic epileptiform activity in C57BL/6 mouse CA3 region of hippocampus assessed as frequency of spike activity at 10 uM by electrophysiolgy method (reference value: 0.99 +/- 0.38 Hz); assay type: toxicity, tissue-based
Method in brief: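 Mouse hippocampal slices with extracellular recording from the CA3 pyramidal cell body layer. Compound (10 μM) or DHPG (50 μM) was bath-applied, and the frequency of spontaneous spikes was compared with baseline. n = 6 per agent, paired t test.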

[23] = tested on: Mus musculus; assay: Toxicity in C57BL/6 mouse assessed as seizure activity at 100 mg/kg, ip administered as single dose measured for 3 hrs; assay type: organism-based; settings: in vivo
Method in brief: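 Male C57Bl/6 mice (25−30 g) dosed ip in 10% Tween 80 at 10 mL/kg: the mGlu5 ago-PAM at 1 or 3 mg/kg, the mGlu1 PAMs at 100 mg/kg. Behaviour was monitored continuously for 3 h and scored on a modified Racine scale (0−5).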

[24] = species: Homo sapiens; assay: Intrinsic clearance in human hepatocytes at 1 uM by LC-MS/MS analysis; settings: read-out: CLH
[25] = Half life in Sprague-Dawley rat at 0.2 mg/kg, iv by LC-MS/MS analysis; settings: in vivo
[26] = Plasma clearance in Sprague-Dawley rat at 0.2 mg/kg, iv by LC-MS/MS analysis
[27] = Mean residence time in Sprague-Dawley rat at 0.2 mg/kg, iv by LC-MS/MS analysis; settings: in vivo
[28] = Plasma concentration in Sprague-Dawley rat at 0.2 mg/kg, iv after 0.25 hrs by LC-MS/MS analysis
[29] = tested on: Rattus norvegicus; assay: Volume of distribution at steady state in Sprague-Dawley rat at 0.2 mg/kg, iv by LC-MS/MS analysis; settings: in vivo
[30] = Drug concentration in Sprague-Dawley rat brain at 0.2 mg/kg, iv after 0.25 hrs by LC-MS/MS analysis; settings: read-out: Drug uptake
[31] = target: T2, Metabotropic glutamate receptor 4; assay: Positive allosteric modulation of human mGlu4 receptor assessed as potentiation of glutamate-induced calcium mobiliztion by cell based assay relative to PHCCC

T2 sequence (Q14833 whole entry): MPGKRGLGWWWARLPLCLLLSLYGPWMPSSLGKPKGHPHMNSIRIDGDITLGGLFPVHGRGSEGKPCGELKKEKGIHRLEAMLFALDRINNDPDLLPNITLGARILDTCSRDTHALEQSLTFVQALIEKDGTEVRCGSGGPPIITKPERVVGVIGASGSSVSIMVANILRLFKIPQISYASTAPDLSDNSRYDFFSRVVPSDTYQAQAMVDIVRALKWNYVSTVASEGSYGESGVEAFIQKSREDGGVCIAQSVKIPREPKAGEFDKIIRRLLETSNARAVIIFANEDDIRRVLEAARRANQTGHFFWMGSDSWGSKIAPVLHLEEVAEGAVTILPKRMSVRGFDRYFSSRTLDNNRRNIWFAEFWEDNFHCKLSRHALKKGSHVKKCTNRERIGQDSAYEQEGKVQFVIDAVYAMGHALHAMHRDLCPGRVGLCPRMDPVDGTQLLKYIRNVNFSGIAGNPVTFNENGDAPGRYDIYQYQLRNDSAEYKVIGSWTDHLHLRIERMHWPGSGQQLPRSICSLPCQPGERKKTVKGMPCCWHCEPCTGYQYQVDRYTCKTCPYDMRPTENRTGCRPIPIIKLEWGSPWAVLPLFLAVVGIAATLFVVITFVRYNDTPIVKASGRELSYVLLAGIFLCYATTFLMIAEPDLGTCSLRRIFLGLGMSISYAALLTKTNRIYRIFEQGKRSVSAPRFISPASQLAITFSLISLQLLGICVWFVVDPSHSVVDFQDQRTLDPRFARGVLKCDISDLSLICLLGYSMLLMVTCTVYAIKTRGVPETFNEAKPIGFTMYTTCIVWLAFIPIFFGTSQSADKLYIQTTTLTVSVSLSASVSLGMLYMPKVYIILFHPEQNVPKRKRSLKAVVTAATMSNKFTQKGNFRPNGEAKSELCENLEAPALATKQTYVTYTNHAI
Sequence of Metabotropic glutamate receptor 1 (Rattus norvegicus) (P23385 19-1199 limits assumed): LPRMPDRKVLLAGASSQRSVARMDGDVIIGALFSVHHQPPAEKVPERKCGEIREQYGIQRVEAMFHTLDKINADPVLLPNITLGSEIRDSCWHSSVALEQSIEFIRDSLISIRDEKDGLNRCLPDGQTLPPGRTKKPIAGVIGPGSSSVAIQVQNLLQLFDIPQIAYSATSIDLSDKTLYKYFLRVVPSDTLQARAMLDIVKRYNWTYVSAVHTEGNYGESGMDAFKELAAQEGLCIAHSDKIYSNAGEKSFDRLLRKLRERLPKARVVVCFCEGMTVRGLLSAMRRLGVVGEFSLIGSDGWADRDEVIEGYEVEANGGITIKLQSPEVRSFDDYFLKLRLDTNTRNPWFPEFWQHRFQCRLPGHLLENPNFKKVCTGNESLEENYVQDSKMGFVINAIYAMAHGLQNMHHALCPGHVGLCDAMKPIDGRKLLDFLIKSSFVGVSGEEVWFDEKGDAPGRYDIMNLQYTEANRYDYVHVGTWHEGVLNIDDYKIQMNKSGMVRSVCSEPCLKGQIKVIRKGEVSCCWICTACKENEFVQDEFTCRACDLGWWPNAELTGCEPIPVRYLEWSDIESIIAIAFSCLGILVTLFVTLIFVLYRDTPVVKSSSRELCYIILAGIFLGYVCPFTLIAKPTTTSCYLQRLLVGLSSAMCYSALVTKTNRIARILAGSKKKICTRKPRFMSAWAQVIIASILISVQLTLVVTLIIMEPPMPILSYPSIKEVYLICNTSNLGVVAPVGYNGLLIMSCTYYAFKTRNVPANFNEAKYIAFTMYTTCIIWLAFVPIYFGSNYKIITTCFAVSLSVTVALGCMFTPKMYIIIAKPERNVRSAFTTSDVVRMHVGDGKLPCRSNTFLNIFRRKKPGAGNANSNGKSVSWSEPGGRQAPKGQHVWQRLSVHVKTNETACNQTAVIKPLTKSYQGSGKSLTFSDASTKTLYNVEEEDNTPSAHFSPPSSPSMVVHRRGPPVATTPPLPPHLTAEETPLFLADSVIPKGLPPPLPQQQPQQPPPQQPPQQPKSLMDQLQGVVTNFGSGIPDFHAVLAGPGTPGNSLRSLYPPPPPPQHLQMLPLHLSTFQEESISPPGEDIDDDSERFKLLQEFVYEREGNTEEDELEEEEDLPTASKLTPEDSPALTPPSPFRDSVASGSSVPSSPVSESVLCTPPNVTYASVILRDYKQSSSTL
Sequence of Metabotropic glutamate receptor 1 (Homo sapiens), Q13255 [P1014S] (Q13255 whole entry P1014S): as the sequence (Q13255 whole entry) above, with P1014S counted along it
Sequence of Metabotropic glutamate receptor 1 (Homo sapiens), Q13255 [Y632H] (Q13255 whole entry Y632H): as the sequence (Q13255 whole entry) above, with Y632H counted along it
Sequence of Cytochrome P450 2C9 (P11712 whole entry): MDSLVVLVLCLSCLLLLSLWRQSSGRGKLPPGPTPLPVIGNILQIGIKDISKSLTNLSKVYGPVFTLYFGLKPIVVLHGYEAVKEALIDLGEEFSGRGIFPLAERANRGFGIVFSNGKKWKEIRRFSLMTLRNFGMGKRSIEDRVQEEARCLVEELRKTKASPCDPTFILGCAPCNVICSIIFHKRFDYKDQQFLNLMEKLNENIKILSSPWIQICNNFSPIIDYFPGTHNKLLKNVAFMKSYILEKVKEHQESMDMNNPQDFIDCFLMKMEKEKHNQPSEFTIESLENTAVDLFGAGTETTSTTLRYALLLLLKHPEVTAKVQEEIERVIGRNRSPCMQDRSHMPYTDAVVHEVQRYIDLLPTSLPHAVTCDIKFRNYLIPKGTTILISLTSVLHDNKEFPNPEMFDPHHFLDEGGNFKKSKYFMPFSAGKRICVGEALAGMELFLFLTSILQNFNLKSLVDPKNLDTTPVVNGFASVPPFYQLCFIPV

Q: With `Cc1ccoc1C(=O)Nc1ccc(N2C(=O)c3cccc(F)c3C2=O)c(Cl)c1` as the compound, how does the EC50 ([1]; read-out: EC50) read?
A: 31.8 nM

Q: And the EC50 ([1]; read-out: pEC50 (converted))?
A: 32.4 nM

Q: What about the EC50 [2] of the same compound?
A: 1110 nM

Q: What about the Ratio EC50 [3] of the same compound?
A: 34.9

Q: What about the EC50 [4] of the same compound?
A: 40.7 nM

Q: What about the %max [5] of the same compound?
A: 103%

Q: What about the fold change (FC) [6] of the same compound?
A: 11.4

Q: What about the Activity [7] of the same compound?
A: 35%

Q: What about the fold change (FC) [8] of the same compound?
A: < 2

Q: And the fold change (FC) [9]?
A: < 2

Q: What about the fold change (FC) [10] of the same compound?
A: 2.7

Q: And the fold change (FC) [11]?
A: 6.7

Q: And the fold change (FC) [12]?
A: 7

Q: What about the fold change (FC) [13] of the same compound?
A: < 2

Q: What about the Fu [14] of the same compound?
A: 0.051

Q: What about the Fu [15] of the same compound?
A: 0.03

Q: What about the IC50 [16] of the same compound?
A: 6450 nM

Q: And the IC50 [17]?
A: > 30000 nM

Q: What about the Activity [18] of the same compound?
A: 40%

Q: What about the Activity [19] of the same compound?
A: 40%

Q: And the Activity [20]?
A: 40%

Q: And the Activity [21]?
A: 40%

Q: What about the Activity [22] of the same compound?
A: 1.16 Hz

Q: And the Activity [23]?
A: Non-toxic

Q: What about the CLint scaled at 1 µM [24] of the same compound?
A: 2.7 mL/min/kg

Q: What about the half-life [25] of the same compound?
A: 53.6 min

Q: What about the clearance [26] of the same compound?
A: 13.3 mL/min/kg

Q: What about the MRT [27] of the same compound?
A: 64.1 min

Q: What about the concentration at 0.25 h [28] of the same compound?
A: 200 ng/mL

Q: And the Vdss [29]?
A: 0.85 L/kg

Q: And the concentration at 0.25 h [30]?
A: 204 ng/mL

Q: And the %max [31]?
A: 122%
